Compound activity (PubChem)
Myeloid diff MLP: myeloid differentiation induction | ER-HoxA9 myeloid progenitors, lysozyme-GFP differentiation, flow cytometry | calls only at 10 µM | hit rate 1% among 360,000 | AID 624256;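 active = normalized GFP-positive differentiation at or above the plate's own cutoff, the solvent-only control mean plus 3 SD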;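 note: cells exposed to compound for four days before flow analysis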
TPT1 inh: inhibitors of Candida albicans tRNA 2'-phosphotransferase TPT1 | inhibition, % at 5 µM | hit rate 0.81% among 300,000 | AID 1962 | recombinant caTPT1, FP RNA substrate dephosphorylation;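 active = inhibition above the mean of all tested compounds plus 3 SD, set per screening campaign, cut at about 24% in these data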;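 note: plate controls were DMSO alone for no effect and ferristatin control at 100 nM for full effect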
HNF4A DNA FP: change in binding of human HNF4 alpha to DNA. P41235. HNF4a-FITC DNA binding, fluorescence polarization, 1 h. activity change, % at 10 µM. hit rate 0.3% among 360,000; in the data active = activity change above about 30%, passing the limit was not always enough
Rpn11 block: blocks the human proteasome subunit Rpn11. O00487. inhibition, % at 20 µM. human 26S proteasome, Ub4-pepOG fluorescence polarization; 20S core pre-blocked with epoxomicin. hit rate 0.59% among 360,000;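 active = inhibition at 20 µM, scaled to each plate's controls, above about 33%, limit read from the data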
Target sequence (O00487 whole entry, looked up): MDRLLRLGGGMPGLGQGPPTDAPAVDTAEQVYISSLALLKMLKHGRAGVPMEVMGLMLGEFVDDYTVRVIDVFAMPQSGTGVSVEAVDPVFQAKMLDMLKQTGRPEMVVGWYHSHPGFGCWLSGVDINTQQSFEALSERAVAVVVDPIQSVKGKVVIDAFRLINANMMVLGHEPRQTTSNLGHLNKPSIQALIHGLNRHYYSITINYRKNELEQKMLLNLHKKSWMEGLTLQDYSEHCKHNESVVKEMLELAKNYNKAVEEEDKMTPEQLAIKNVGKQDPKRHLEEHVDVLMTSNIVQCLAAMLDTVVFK
CSN deneddyl inh: inhibitors of human CSN-mediated cullin deneddylation; Purified CSN, SCF-Nedd8-OG deneddylation, fluorescence polarization; hit rate 0.38% among 360,000; inhibition, % at 12.5 µM; Q92905;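 active = pattern-corrected inhibition above about 35%, with an unprinted fluorescence ratio check between 0.5 and 1.5, limit read from the data, passing the limit was not always enough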;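 note: 0% = enzyme with substrate and 100% = substrate without enzyme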
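Schedule: reaction 90 min, room temperature / Assay system: HEK293T-derived human Csn5 enzyme / Input: Csn5 at 0.24 nM final / Measure: inhibition of Csn5 cleavage, % / Control set: substrate-only high control, full reaction low control / Technique: fluorescence polarization of the substrate / Buffer or medium: Tris/NaCl/DTT buffer, pH 7.5 / Reagent: SCFSkp2-Nedd8OG substrate at 10 nM final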
caTPT1 confirm: TPT1 (C. albicans) inhibition, confirmation | shares compounds with TPT1 inh | recombinant caTPT1, fluorescence polarization, RNase T1 coupled | inhibition, % at 5 µM | hit rate 74% among 2,400;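 active = inhibition above the primary screen limit, the mean inhibition of all tested compounds plus 3 SD, cut at about 25% in these data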
RNase T1 counter: counter-screen for TPT1 inhibitors: inhibitors of Aspergillus oryzae RNase T1; shares compounds with TPT1 inh; RNase T1 cleavage, fluorescence polarization, 1536-well; inhibition, % at 5 µM; hit rate 83% among 2,400;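 active = inhibition above the solvent-only control well mean plus 3 SD, limit set per screening run, cut at about 23% in these data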;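 note: plate controls were DMSO wells with enzyme for no effect and wells without RNase T1 for full effect; inhibitors block cleavage so intact labeled substrate keeps polarization high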
Target sequence (P00651 whole entry, looked up): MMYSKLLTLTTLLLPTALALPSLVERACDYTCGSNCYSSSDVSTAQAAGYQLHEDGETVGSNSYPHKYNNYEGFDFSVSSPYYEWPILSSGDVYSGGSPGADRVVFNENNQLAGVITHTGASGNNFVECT
* hit, by the source's call; i = inactive; nt = not tested or not shown; + = active, no number. Rows were chosen to be rich in hits. Some 2.3% of all compounds tested hit in one or more screens of this group.

SMILES | Myeloid diff MLP | TPT1 inh | HNF4A DNA FP | Rpn11 block | CSN deneddyl inh | caTPT1 confirm | RNase T1 counter
CN(Cc1c(F)cccc1Cl)C(=O)CNC(=O)c1sc2ccccc2c1Cl | i | 2 | 0 | -1 | -3 | nt | nt
Cc1cc(=O)oc2cc(OCC(=O)N3CCc4ccccc4C3)ccc12 | i | 3 | 0 | 1 | 0 | nt | nt
N#CC1=C(N)SC(N)=C(C#N)C1Cc1ccccc1 | i | 63* | 114 | nt | 51 | 50* | 59*
CCN(CC)c1ccc(/C=C2\NC(=O)NC2=O)cc1 | i | 27* | 6 | 22 | 3 | 36* | 50*
CC(=O)Oc1ccc(C(=O)Nc2ccccc2C(=O)N2CCCC2)cc1 | i | 49* | 1 | 0 | 0 | 4 | 8
CCN(CC)c1ccc(/C=C(\C#N)C(=O)c2ccc(Br)cc2)cc1 | i | 137* | -91 | -44 | -95 | 104* | 103*
CCCc1cc(-n2ccnc2)n2c(nc3ccccc32)c1C#N | i | 118* | 59* | nt | 31 | 102* | 104*
COc1ccc2c(c1)CC/C(=C\Nc1ccc3c(c1)OCO3)C2=O | i | 65* | 45* | nt | 15 | 74* | 87*
CCOC(=O)c1c(/N=C/N(C)C)sc(/C=N/Nc2ccccc2)c1-c1ccccc1Cl | i | 35* | 17 | 25 | 11 | 40* | 52*
COc1ccc(CN2CCN(Cc3cc(=O)oc4cc(C)ccc34)CC2)c(OC)c1OC | i | 26* | 1 | -2 | 0 | 10 | 13
C=CCN1C(=O)c2cccc3c(N4CCCCC4)ccc(c23)C1=O | i | 64* | -22 | 6 | -66 | 41* | 57*
CC1(C(=O)Nc2ccc3c(c2)OCCO3)CN(S(C)(=O)=O)CC(=O)N1CCCn1ccnc1 (stereo unspecified) | i | nt | -2 | nt | -2 | nt | nt
CC1=Nc2ccccc2/C1=C\c1nc(-c2ccc(C(F)(F)F)cc2)oc1O | + | 156* | -53 | 30 | -71 | 152* | 142*
CCN(CC)S(=O)(=O)c1cc(C(=O)O)ccc1Cl | i | 3 | 2 | -2 | 1 | nt | nt
CCOC(=O)c1sc(N)c(C#N)c1COC(=O)CNC(=O)c1ccccc1 | i | 79* | 74* | nt | 41* | 92* | 100*
CCCC(=O)Nc1cc(-c2nnc(OC)c3ccccc23)ccc1N1CCCCC1 | nt | -1 | nt | nt | nt | nt | nt
CC(NC(=O)C1CCCN1C(=O)OC(C)(C)C)C(=O)OCc1ccccc1 (stereo unspecified) | i | nt | 12 | 10 | -2 | nt | nt
CC(C)Nc1ccc(Cl)cc1[N+](=O)[O-] | nt | -2 | nt | nt | nt | nt | nt
N#CC(CC(=O)c1ccc(F)cc1)c1ccc2c(c1)OCO2 (stereo unspecified) | i | 1 | 3 | 10 | 0 | nt | nt
O=C(NCCC1CCCCN1S(=O)(=O)c1ccc(F)cc1)C(=O)Nc1ccccc1 (stereo unspecified) | i | -2 | -2 | 3 | 5 | nt | nt
O=C(Nc1cccc2ccccc12)c1ccc([N+](=O)[O-])o1 | nt | -1 | 0 | -4 | -1 | nt | nt
CCC(C)NC(=O)c1cc2c(=O)[nH]c3ccc(C)cc3c2s1 (stereo unspecified) | i | 29* | 1 | 5 | 16 | 7 | 14
Cc1cc2nc(-c3ccccc3)c(Cc3cccc(Cl)c3)n2c(C)c1Br | i | nt | 6 | nt | 5 | nt | nt
O=c1[nH]c2cc3c(cc2cc1CN(Cc1ccccc1)Cc1nnnn1Cc1ccco1)OCCO3 | nt | nt | 34 | nt | 23 | nt | nt
Cc1ccccc1NC(=O)CSc1nc(Nc2ccccc2)nc(N2CCOCC2)n1 | i | 0 | 1 | -6 | 3 | nt | nt
CC1CCCCN1C(=O)c1ccc(C(=O)c2ccccc2)cc1 (stereo unspecified) | i | nt | 1 | 8 | -2 | nt | nt
NS(=O)(=O)c1ccc(-c2ccc(/C=C3\NC(=S)NC3=O)o2)cc1 | i | 45* | 36* | 5 | -1 | 70* | 80*
O=C(Nc1cccnc1)c1cccc(S(=O)(=O)N2CCc3ccccc32)c1 | i | -1 | 4 | 5 | -1 | nt | nt
COc1cc([N+](=O)[O-])ccc1NC(=O)CN(C)C | i | 26* | -4 | 3 | 3 | 2 | 8
O=C1NC(=S)SC1=C1CCCC1 | i | 28* | 2 | 13 | 17 | 17 | 25*
